4 compounds from ChEMBL document CHEMBL4002546, “Evaluation of 7-arylaminopyrazolo[1,5-a]pyrimidines as anti-Plasmodium falciparum, antimalarial, and Pf-dihydroorotate dehydrogenase inhibitors” (Eur J Med Chem, 2017) can be followed below.

pIC50: −log10 of the molar value.

For data set [1], the system named is Plasmodium falciparum. Put plainly: Antiplasmodial activity against chloroquine-resistant/mefloquine-sensitive Plasmodium falciparum W2 infected in human A+ erythrocytes assessed as inhibition of parasite growth by HRP2 detection based assay. The data set is classed as functional, cell-based. Summed up:
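W2 blood-stage culture in A+ human erythrocytes in RPMI 1640 with 10% A+ human serum at 37 °C, under 3% O2/5% CO2. Growth was read with monoclonal antibodies against histidine- and alanine-rich protein II (HRPII). IC50 was estimated by curve fitting against drug-free controls.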

Data set [2] can be described thus: Solubility of the compound at >100 uM. The data set is classed as physicochemical.
For data set [3], the system named is Plasmodium berghei. Put plainly: Antimalarial activity against Plasmodium berghei NK65 infected in mouse assessed as reduction in parasitemia at 5 mg/kg, po administered daily for 3 consecutive days starting 24 hrs post inoculum challenge containing parasitized red blood cells measured on day 9 by giemsa staining based microscopic method. The data set is classed as functional. Summed up:
(§1)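 P. berghei NK65 maintained by weekly blood passage. Mice inoculated i.p. with 1 × 10⁶ infected erythrocytes, randomized after ~24 h into groups of five. Oral dosing at 5 mg/kg once daily for 3 days, freshly diluted in 3% DMSO in RPMI; vehicle and amodiaquine controls. Parasitemia read on Giemsa-stained, methanol-fixed tail-blood thin smears. Inhibition is relative to untreated mice, taken as 100% growth.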

Data set [4] concerns the target Dihydroorotate dehydrogenase (quinone), mitochondrial (Homo sapiens) (UniProt Q02127). Put plainly: Inhibition of recombinant human DHODH assessed as residual activity at 50 uM using L-dihydroorotate as substrate by DCIP-based colorimetric assay relative to control. Summed up:
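Recombinant human DHODH at 20 nM final, in 50 mM Tris pH 8.15 with 150 mM KCl and 0.1% Triton X-100. Substrate was 1 mM L-dihydroorotate, with CoQ0 as acceptor and DCIP as dye. DCIP reduction was followed at 610 nm for 60 s at 25 °C, against a no-enzyme reference. Four replicates per concentration; activity is % of the uninhibited control.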

A short description of data set [5]: Selectivity index, ratio of MLD50 for african green monkey BGM cells to IC50 for chloroquine-resistant Plasmodium falciparum W2 infected in human A+ erythrocytes by [3H]-hypoxanthine incorporation assay. The data set is classed as toxicity, cell-based. As to conditions: read-out: Selectivity Index.
The test system of data set [6] is Plasmodium falciparum. Put plainly: Antiplasmodial activity against chloroquine-resistant Plasmodium falciparum W2 infected in human A+ erythrocytes after 48 hrs by SYBR Green based fluorescence assay. The data set is classed as functional, cell-based. The following applies: W2, 48 h. The procedure, abridged: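 W2 parasites kept at 37 °C in A+ human red cells in RPMI 1640 with 10% A+ human serum, under 3% O2/5% CO2/91% N2. Serial dilutions were run at 0.5% parasitemia and 2% haematocrit for 48 h at 37 °C. Cells were lysed in Tris/EDTA/saponin/Triton buffer with SYBR Safe for 30 min in the dark, then read at ex 485/em 535 nm. IC50 was curve-fitted against drug-free controls.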

Data set [7] can be described thus: Selectivity index, ratio of MLD50 for african green monkey BGM cells to IC50 for chloroquine-resistant Plasmodium falciparum W2 infected in human A+ erythrocytes by SYBR Green based fluorescence assay. The data set is classed as toxicity, cell-based.
Data set [8] deals with Plasmodium berghei. Description: Antimalarial activity against Plasmodium berghei NK65 infected in mouse assessed as reduction in parasitemia at 5 mg/kg, po administered daily for 3 consecutive days starting 24 hrs post inoculum challenge containing parasitized red blood cells measured on day 5 by giemsa staining based microscopic method. The data set is classed as functional. Summed up:
as §1

In data set [9] the test system is Plasmodium falciparum. Description: Antiplasmodial activity against chloroquine-resistant Plasmodium falciparum W2 infected in human A+ erythrocytes assessed as inhibition of [3H]-hypoxanthine incorporation after 42 hrs by beta counting method. The data set is classed as functional, cell-based. The procedure, abridged: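 W2 parasites cultured at 37 °C in A+ human erythrocytes in RPMI 1640 with 10% A+ human serum, under low O2 (3% O2, 5% CO2). Compound dilutions were tested at 1% parasitemia and 1% haematocrit. [3H]-hypoxanthine uptake was read by beta counting after 42 h. IC50 was derived by curve fitting relative to drug-free controls.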

Data set [10] is described as follows: Cytotoxicity against African green monkey BGM cells assessed as lethality after 24 hrs by neutral red dye based assay. The data set is classed as cell-based. The following applies: chlorocebus aethiops, read-out: MLD50. The procedure, abridged:
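BGM monkey kidney cells grown in RPMI 1640 with 10% heat-inactivated foetal serum and gentamicin. Cells were seeded at 1 × 10⁵ cells/mL and left 18 h to adhere. Compounds were added across a 1000–1 dilution range for 24 h at 37 °C in 5% CO2. Cells took up neutral red for 2 h, were fixed with formaldehyde/CaCl2 and extracted with alcohol-acetic acid, then read at A540. Viability is % of untreated cells; MLD50 was calculated from this.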

A short description of data set [11]: Inhibition of N-terminally truncated Plasmodium falciparum SUMO-tagged DHODH (159 to 569 residues) expressed in Escherichia coli BL21(DE3) using L-dihydroorotate as substrate by DCIP-based colorimetric assay. Summed up:
(§2)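 Recombinant PfDHODH expressed in E. coli BL21(DE3) from a SUMO-His construct, IPTG-induced. Purified by Ni-NTA, then ULP1 tag cleavage, then size exclusion. Activity measured as continuous DCIP reduction at 600 nm over 60 s at 25 °C. Reaction: 50 mM Tris pH 8.15, 150 mM KCl, 0.1% Triton X-100, 1 mM L-dihydroorotate, 100 µM CoQ₀, 60 µM DCIP, 50 nM enzyme. Four replicates per concentration; activity relative to no-inhibitor control. IC50 from nonlinear fit.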

The test system of data set [12] is Plasmodium berghei. Put plainly: Antimalarial activity against Plasmodium berghei NK65 infected in mouse assessed as reduction in parasitemia at 5 mg/kg, po administered daily for 3 consecutive days starting 24 hrs post inoculum challenge containing parasitized red blood cells measured on day 7 by giemsa staining based microscopic method. The data set is classed as functional. The procedure, abridged:
as §1

Data set [13] relates to Plasmodium berghei. Description: Antimalarial activity against Plasmodium berghei NK65 infected in mouse assessed as reduction in parasitemia at 5 mg/kg, po administered daily for 3 consecutive days starting 24 hrs post inoculum challenge containing parasitized red blood cells measured on day 11 by giemsa staining based microscopic method. The data set is classed as functional. The procedure, abridged:
as §1

Data set [14] deals with Plasmodium falciparum. Description: Inhibition of N-terminally truncated Plasmodium falciparum SUMO-tagged DHODH (159 to 569 residues) expressed in Escherichia coli BL21(DE3) assessed as residual activity at 50 uM using L-dihydroorotate as substrate by DCIP-based colorimetric assay relative to control. Summed up:
as §2

Dihydroorotate dehydrogenase (quinone), mitochondrial (Homo sapiens), sequence (Q02127 whole entry): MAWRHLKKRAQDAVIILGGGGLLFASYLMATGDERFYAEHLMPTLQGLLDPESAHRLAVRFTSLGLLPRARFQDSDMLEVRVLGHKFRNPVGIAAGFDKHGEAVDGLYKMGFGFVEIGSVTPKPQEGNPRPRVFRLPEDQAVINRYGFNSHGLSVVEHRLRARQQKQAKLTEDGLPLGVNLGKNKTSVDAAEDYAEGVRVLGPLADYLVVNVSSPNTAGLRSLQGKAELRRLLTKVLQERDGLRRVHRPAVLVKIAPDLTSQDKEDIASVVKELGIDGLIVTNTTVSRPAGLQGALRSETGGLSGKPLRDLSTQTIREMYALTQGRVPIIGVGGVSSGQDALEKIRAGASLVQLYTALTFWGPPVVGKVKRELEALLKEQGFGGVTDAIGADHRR

Turning to `COc1ccc(Nc2cc(C)nc3nc(C(F)(F)F)nn23)cc1`, the pIC50 (usually the IC50 on a negative log10 scale, so that one unit is a factor of ten) with Plasmodium falciparum [1] is 6.40.

`FC(F)(F)c1cc(Nc2cc(Cl)cc(Cl)c2)n2nc(C(F)(F)F)nc2n1`: the negative-log IC50 (pIC50) with Plasmodium falciparum [1] is 4.91.

With `CCN(CC)CCCC(C)Nc1cc(C)nc2nc(C(F)(F)F)nn12` (stereo unspecified), the pIC50 in the data set with Plasmodium falciparum [1] was 4.41.

In the case of `Cc1cc(Nc2ccc3ccccc3c2)n2nc(C(F)(F)F)cc2n1`, the solubility entry in [2] is listed as “Insoluble”. The inhibition in vivo (in general, the change of the read-out against control, counted positive when it falls) at 5 mg/kg in the data set on Plasmodium berghei [3] worked out at 47%; in the data set with Plasmodium berghei [8], 50%; in the data set on Plasmodium berghei [12], 61%; with Plasmodium berghei [13], 59%. The Activity in data set [4] came out at 56.8%; in the data set with Plasmodium falciparum [14], 67.5%. Also, the selectivity ratio in [5] and in data set [7] was 468 each time. Besides, the negative logarithm of the IC50 (pIC50) was 5.92 with Plasmodium falciparum [6], 5.92 in the data set with Plasmodium falciparum [9] and 5.22 in data set [11]. The CC50 at 24 h in data set [10] stood at 561 µM.
